Measurements reported in ChEMBL document CHEMBL5649170, “Sustained microglial depletion with CSF1R inhibitor impairs parenchymal plaque development in an Alzheimer's disease model” (Nat Commun, 2019).

Tests used:
[1] = biological target: T1, Macrophage colony-stimulating factor 1 receptor (Mus musculus) (UniProt P09581); assay: (§1) In vivo inhibition of CSF1R in wildtype mouse assessed as microglial numbers by measuring number of Iba positive cells per FOV in retro spinal cortex at 75 ppm administered as rodent chow starting from 1.5 months and measured after 5 months by immunolabeling based confocal microscopic analysis (reference value: 200 to 275); type: functional; conditions: route po, time 3.5 months
T1 sequence (whole entry): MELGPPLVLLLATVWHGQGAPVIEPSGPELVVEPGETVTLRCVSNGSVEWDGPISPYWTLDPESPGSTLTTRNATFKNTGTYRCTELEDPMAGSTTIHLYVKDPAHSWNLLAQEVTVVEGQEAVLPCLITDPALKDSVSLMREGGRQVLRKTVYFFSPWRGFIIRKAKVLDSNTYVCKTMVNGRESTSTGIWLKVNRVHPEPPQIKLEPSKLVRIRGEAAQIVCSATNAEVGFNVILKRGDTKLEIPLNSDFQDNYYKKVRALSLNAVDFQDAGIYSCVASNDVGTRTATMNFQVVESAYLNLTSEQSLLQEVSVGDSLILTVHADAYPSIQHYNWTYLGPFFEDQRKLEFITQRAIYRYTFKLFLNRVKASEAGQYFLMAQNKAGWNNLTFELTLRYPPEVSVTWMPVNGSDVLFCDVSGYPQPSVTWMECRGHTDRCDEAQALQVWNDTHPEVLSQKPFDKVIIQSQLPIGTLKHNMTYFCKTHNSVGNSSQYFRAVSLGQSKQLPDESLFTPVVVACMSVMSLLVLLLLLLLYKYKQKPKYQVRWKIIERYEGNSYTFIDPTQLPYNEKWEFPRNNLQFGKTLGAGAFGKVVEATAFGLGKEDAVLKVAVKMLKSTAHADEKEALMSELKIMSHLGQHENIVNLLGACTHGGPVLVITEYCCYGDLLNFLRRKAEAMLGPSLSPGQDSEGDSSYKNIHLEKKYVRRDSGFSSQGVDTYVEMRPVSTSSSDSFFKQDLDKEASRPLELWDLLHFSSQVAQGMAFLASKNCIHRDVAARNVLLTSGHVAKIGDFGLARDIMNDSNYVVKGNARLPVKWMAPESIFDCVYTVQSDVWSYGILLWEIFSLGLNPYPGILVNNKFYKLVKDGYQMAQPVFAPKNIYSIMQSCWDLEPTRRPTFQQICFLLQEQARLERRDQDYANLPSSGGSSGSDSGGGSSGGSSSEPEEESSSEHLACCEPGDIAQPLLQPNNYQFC

[2] = biological target: T1, Macrophage colony-stimulating factor 1 receptor (Mus musculus); assay: as §1, with “somatosensory” for “retro spinal”, “218” for “200”, “349)” for “275)”; type: functional; conditions: route po, time 3.5 months
Ephrin type-A receptor 1 = Ephrin type-A receptor 1 (Homo sapiens, UniProt P21709); assay: Inhibition of EPHA1 (unknown origin)
Ephrin type-A receptor 1, sequence (P21709 whole entry): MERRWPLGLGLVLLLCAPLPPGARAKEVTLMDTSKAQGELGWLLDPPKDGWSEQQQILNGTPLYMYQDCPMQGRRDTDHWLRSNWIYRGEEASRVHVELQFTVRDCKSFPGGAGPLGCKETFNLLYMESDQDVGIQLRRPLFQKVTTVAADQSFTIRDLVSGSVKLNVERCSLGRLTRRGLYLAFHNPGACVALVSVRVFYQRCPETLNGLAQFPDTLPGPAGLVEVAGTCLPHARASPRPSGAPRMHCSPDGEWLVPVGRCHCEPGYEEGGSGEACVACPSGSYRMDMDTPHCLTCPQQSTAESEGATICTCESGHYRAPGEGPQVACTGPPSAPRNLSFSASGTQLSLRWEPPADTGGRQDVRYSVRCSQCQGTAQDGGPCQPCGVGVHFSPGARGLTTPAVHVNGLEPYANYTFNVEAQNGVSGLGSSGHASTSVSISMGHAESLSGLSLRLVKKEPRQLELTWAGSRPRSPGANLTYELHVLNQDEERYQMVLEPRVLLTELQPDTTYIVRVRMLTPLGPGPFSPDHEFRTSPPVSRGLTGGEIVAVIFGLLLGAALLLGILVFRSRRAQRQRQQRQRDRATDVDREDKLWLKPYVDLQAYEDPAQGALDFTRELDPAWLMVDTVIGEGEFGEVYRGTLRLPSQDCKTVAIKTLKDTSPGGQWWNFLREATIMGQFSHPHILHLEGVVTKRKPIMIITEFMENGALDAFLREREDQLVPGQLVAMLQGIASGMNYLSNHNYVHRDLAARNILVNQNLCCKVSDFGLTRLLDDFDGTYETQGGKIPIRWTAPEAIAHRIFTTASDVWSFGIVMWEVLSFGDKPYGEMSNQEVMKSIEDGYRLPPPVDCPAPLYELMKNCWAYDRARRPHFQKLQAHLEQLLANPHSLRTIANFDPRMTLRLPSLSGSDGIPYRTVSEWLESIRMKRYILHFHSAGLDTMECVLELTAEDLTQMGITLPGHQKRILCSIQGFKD

[3] = biological target: Serine/threonine-protein kinase mTOR (Homo sapiens, UniProt P42345); assay: Inhibition of FRAP1 (unknown origin)
[4] = biological target: Tyrosine-protein kinase Lyn (Homo sapiens, UniProt P07948); assay: Inhibition of LYN_B (unknown origin)
Tyrosine-protein kinase Lyn, sequence (P07948 whole entry): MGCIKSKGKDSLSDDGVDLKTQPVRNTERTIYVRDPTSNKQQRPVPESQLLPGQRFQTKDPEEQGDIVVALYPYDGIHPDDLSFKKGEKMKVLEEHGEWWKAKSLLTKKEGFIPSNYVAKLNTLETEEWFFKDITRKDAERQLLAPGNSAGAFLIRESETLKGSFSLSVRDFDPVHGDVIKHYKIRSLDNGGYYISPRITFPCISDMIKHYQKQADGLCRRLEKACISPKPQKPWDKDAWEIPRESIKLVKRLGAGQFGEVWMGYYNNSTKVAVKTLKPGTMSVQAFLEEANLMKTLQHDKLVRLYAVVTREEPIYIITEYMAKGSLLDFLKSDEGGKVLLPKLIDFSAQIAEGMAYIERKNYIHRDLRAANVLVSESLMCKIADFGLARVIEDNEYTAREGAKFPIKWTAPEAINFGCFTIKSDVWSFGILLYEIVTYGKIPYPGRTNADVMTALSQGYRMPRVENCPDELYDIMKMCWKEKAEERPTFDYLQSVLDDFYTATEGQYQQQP

[5] = biological target: Ribosomal protein S6 kinase alpha-2 (Homo sapiens, UniProt Q15349); assay: Inhibition of RPS6KA2 (unknown origin)
Ribosomal protein S6 kinase alpha-2, sequence (Q15349 whole entry): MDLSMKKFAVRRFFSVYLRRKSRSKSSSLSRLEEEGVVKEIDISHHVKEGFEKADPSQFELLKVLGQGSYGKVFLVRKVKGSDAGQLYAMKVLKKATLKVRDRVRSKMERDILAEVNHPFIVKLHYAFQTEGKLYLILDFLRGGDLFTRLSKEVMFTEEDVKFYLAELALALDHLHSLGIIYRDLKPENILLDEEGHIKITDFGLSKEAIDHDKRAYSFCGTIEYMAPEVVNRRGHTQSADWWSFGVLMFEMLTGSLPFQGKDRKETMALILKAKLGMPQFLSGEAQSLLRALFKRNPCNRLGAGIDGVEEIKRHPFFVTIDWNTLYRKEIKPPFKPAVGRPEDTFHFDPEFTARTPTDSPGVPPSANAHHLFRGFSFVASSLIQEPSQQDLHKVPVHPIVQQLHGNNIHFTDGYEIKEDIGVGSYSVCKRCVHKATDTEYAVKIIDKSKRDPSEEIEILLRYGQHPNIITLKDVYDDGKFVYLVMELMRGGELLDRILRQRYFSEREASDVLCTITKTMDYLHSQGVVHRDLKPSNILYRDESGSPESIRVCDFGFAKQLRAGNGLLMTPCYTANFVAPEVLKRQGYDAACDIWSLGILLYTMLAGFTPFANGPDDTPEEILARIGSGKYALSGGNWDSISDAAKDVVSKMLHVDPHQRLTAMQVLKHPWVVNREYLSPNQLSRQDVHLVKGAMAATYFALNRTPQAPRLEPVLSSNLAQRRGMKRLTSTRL

[6] = biological target: Serine/threonine-protein kinase Sgk3 (Homo sapiens, UniProt Q96BR1); assay: Inhibition of SGKL (unknown origin)
Serine/threonine-protein kinase Sgk3, sequence (Q96BR1 whole entry): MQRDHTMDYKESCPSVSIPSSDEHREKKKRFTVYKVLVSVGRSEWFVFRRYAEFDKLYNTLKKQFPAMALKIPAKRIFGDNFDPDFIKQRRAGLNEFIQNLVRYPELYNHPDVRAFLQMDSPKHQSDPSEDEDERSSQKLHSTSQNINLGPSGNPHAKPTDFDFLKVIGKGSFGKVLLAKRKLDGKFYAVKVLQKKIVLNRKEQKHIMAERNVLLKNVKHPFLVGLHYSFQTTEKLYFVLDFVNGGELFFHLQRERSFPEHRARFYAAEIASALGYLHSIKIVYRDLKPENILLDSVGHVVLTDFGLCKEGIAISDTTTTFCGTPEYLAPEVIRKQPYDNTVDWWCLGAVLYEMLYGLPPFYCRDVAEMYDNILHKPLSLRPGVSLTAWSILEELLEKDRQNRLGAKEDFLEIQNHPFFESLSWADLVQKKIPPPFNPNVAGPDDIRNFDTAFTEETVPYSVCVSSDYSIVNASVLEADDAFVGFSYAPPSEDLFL

[7] = Toxicity in wildtype mouse assessed as number of open arm entries at 1200 ppm administered as rodent chow for 10 to 24 weeks by Elevated plus maze test (reference value: 7 to 29); conditions: in vivo, po, time 10-24 weeks
Mus musculus [8] = assay: Antialzheimer activity in 5XFAD mouse assessed as number of S100bteta positive cells per FOV in somatosensory cortex at 1200 ppm administered as rodent chow for 10 to 24 weeks by immunolabelling based confocal microscopic analysis (reference value: 283 to 357); type: functional; conditions: route po, time 10-24 weeks
Mus musculus [9] = assay: Antialzheimer activity in 5XFAD mouse assessed as average diameter of claudin-5 blood vessels in Thio-S negative thalamus at 1200 ppm administered as rodent chow starting from 1.5 months and measured after 4 months by immunolabeling analysis; type: functional; conditions: route po, time 2.5 months, 1825 h
Mus musculus [10] = assay: Effect on APP processing pathway in 5XFAD mouse assessed as PS1 protein signal intensity in cortex at 1200 ppm administered as rodent starting from 1.5 months and measured after 7 months (reference value: 64.603 to 143.235 %); type: functional; conditions: route po, time 5.5 months, 4015 h
Mus musculus [11] = assay: Effect on APP processing pathway in 5XFAD mouse assessed as C99 protein signal intensity in cortex at 1200 ppm administered as rodent starting from 1.5 months and measured after 7 months (reference value: 49.412 to 179.884 %); type: functional; conditions: route po, time 5.5 months, 4015 h
[12] = Effect on Csf1r RPKM gene expression in 5XFAD mouse hippocampus at 1200 ppm administered as rodent chow starting from 1.5 months and measured after 7 months by RNA-Seq analysis (reference value: 33.840 to 41.629 RPKM); type: functional; conditions: route po, time 5.5 months, 4015 h
[13] = Effect on Siglech gene expression in wild type mouse thalamus at 1200 ppm administered as rodent chow starting from 1.5 months and measured after 7 months by RNA-Seq analysis (reference value: 2.864 to 4.605 RPKM); type: functional; conditions: route po, time 5.5 months, 4015 h
[14] = Effect on ccl6 gene expression in 5XFAD mouse cortex at 1200 ppm administered as rodent chow starting from 1.5 months and measured after 7 months by RNA-Seq analysis (reference value: 4.103 to 8.161 RPKM); type: functional; conditions: route po, time 5.5 months, 4015 h
[15] = Effect on ccl6 gene expression in 5XFAD mouse thalamus at 1200 ppm administered as rodent chow starting from 1.5 months and measured after 7 months by RNA-Seq analysis (reference value: 3.667 to 7.093 RPKM); type: functional; conditions: route po, time 5.5 months, 4015 h
[16] = Effect on Clec7a gene expression in 5XFAD mouse cortex at 1200 ppm administered as rodent chow starting from 1.5 months and measured after 7 months by RNA-Seq analysis (reference value: 2.323 to 6.756 RPKM); type: functional; conditions: route po, time 5.5 months, 4015 h
How it was run: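 WT and 5xFAD mice were treated with 1200 ppm PLX5622 chow or control chow from 1.5 to 7 months of age. Brains were microdissected into cortex, hippocampus and thalamus, and RNA was extracted from tissue powder. Whole-transcriptome RNA-Seq libraries were sequenced, with n = 4 per group per region (48 samples).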

[17] = Effect on Cst7 gene expression in 5XFAD mouse hippocampus at 1200 ppm administered as rodent chow starting from 1.5 months and measured after 7 months by RNA-Seq analysis (reference value: 14.615 to 34.909 RPKM); type: functional; conditions: route po, time 5.5 months, 4015 h
[18] = Effect on Ctsz gene expression in wild type mouse hippocampus at 1200 ppm administered as rodent chow starting from 1.5 months and measured after 7 months by RNA-Seq analysis (reference value: 13.821 to 22.84 RPKM); type: functional; conditions: route po, time 5.5 months, 4015 h
[19] = Effect on Kcnq3 gene expression in wildtype mouse hippocampus assessed as percent change in Reads Per kilo base per Million mapped reads at 1200 ppm administered as rodent chow starting from 1.5 months and measured after 7 months by RNA-Seq analysis (reference value: 77.761 to 119.973 %); type: functional; conditions: route po, time 5.5 months, 4015 h

| Activity [1] | Activity [2] | SMILES | IC50 (Ephrin type-A receptor 1) | IC50 [3] | IC50 [4] | IC50 [5] | IC50 [6] | Activity [7] | Activity (Mus musculus [8]) | Activity (Mus musculus [9]) | Activity (Mus musculus [10]) | Activity (Mus musculus [11]) | Activity [12] | Activity [13] | Activity [14] | Activity [15] | Activity [16] | Activity [17] | Activity [18] | Activity [19] |
| --- | --- | --- | --- | --- | --- | --- | --- | --- | --- | --- | --- | --- | --- | --- | --- | --- | --- | --- | --- | --- |
| 162 | 205 | FC(F)(F)c1ccc(CNc2ccc(Cc3c[nH]c4ncc(Cl)cc34)cn2)cn1 [PEXIDARTINIB] | – | – | – | – | – | – | – | – | – | – | – | – | – | – | – | – | – | – |
| – | – | COc1ncc(F)cc1CNc1ccc(Cc2c[nH]c3ncc(C)cc23)c(F)n1 [PLX-5622] | > 1 µM | > 1 µM | > 1 µM | > 1 µM | > 1 µM | 6 | 307 | 1.854 um | 56.036% | 75.956% | 3.234 RPKM | 0 RPKM | 0.241 RPKM | 0 RPKM | 0.051 RPKM | 2.289 RPKM | 14.33 RPKM | 52.407% |
